GPR7 antagonist – human neuropeptides B/W receptor 1 antagonism | P48145 | GPR7-expressing cells, fluorescence antagonist assay | AID 1861 | inhibition, % at 4.4 µM | 1.1% of 290,000 active; in the data active = inhibition above about 16%, passing the limit was not always enough;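 note: cells stimulated with the agonist NPW; 0% = agonist with vehicle and 100% = vehicle without agonist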
Target sequence (P48145 whole entry, looked up): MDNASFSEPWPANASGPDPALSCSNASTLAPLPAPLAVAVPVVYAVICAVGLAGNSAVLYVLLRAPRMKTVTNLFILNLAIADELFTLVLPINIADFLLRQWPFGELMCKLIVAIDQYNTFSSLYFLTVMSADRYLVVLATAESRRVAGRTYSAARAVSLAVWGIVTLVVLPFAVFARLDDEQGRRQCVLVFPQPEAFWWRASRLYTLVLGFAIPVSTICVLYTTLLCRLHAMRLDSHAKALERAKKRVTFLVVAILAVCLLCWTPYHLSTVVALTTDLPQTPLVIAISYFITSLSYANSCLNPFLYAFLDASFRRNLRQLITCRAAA
EBNA-1 inh – blocks EBNA-1 binding to DNA. EBNA-1 DNA binding, fluorescence polarization. inhibition, % at 14.8 µM. 0.34% of 300,000 active. AID 1950; in the data active = inhibition above about 28%
FID counter – displaces DNA intercalator in HCV helicase counter-screen; DNA fluorescent intercalator displacement, fluorescence; inhibition, % at 7.9 µM; 0.17% of 290,000 active; AID 1845; in the data active = inhibition above about 37%;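 note: 0% = vehicle and 100% = reference compound; higher means more ethidium bromide displaced from hairpin DNA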
HCV NS3 hel inh – HCV NS3 helicase inhibition; NS3 helicase DNA unwinding, Cy5 molecular beacon fluorescence; inhibition, % at 10.9 µM; 0.56% of 290,000 active;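 active = inhibition above the mean of all tested compounds plus 3 SD, set per campaign, cut at about 35% in these data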;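 note: 0% = DMSO wells and 100% = thioflavine S control wells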
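Assay system: hepatitis C virus NS3 helicase domain fragment enzyme. Also added: annealed dual-labelled DNA beacon duplex, ATP-started. Timing: 1 h reaction at 25 °C, ATP-initiated. Technique: Cy5 fluorescence at 0 and 60 min, beacon hairpin quenching. Evaluation: % inhibition of unwinding. Replication: one well per compound.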
ZTA counter – counter-screen for EBNA-1 inhibitors: inhibitors of Epstein-Barr virus ZTA. 0.15% of 320,000 active. inhibition, % at 11 µM. P03206. ZTA-DNA binding, fluorescence polarization. AID 2234; in the data active = inhibition above about 33%
Target sequence (P03206 whole entry, looked up): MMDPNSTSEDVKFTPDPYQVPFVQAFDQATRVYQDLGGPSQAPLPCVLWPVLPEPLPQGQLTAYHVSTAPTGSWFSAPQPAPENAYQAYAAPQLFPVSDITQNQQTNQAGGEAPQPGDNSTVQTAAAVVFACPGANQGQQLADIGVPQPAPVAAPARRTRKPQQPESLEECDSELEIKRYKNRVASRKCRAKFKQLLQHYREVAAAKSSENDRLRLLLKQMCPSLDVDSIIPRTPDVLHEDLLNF
GPR7 antag conf – human GPR7 antagonism, confirmation assay. shares compounds with GPR7 antagonist. GPR7-expressing cells, calcium fluorescence antagonist mode. inhibition, % at 4.4 µM. 52% of 2,400 active; in the data active = inhibition above about 24%;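 note: stimulated with the GPR7 agonist NPW; 0% = agonist plus vehicle and 100% = vehicle alone without agonist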
MCHR1 antag – counter-screen for GPR7 antagonists: antagonists of human MCHR1; shares compounds with GPR7 antagonist; MCHR1-expressing cells, fluorescence antagonist assay; inhibition, % at 4.4 µM; 62% of 2,400 active; AID 2148; in the data active = inhibition above about 22%;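 note: 0% = vehicle with agonist and 100% = vehicle without agonist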
Starred values were filed as active, the others as inactive; . = no result given. In the library only some 2% were active in any assay of this set; here they are far more common.

SMILES	GPR7 antagonist	EBNA-1 inh	FID counter	HCV NS3 hel inh	ZTA counter	GPR7 antag conf	MCHR1 antag
CCC(C)(C)NC(=O)c1cc(S(=O)(=O)N2CCc3ccccc32)cn1C	21*	5	-40	19	-2	10	35*
COC(=O)C1CCCCN1C(=O)c1cc(COc2cccc3cnccc23)on1 (stereo unspecified)	35*	-10	-29	1	-6	28*	53*
CCOc1ccc(N/C(=N/c2nc(C)cc(C)n2)NC(=O)CC)cc1	21*	-6	-8	1	5	1	8
COC(=O)c1ccc(COc2cccc3c2CCN(Cc2ccccc2)C3=O)o1	29*	4	-28	-17	8	31*	57*
O=C(Nc1nc2ccccc2[nH]1)NC1CCCCC1	-8	-4	-13	14	-5	.	.
CC(C)C[C@H]1CN=C(Nc2ccccc2)N1CCCC1CCCCC1	55*	1	6	-85	0	53*	39*
COc1ccc(CNC(=O)[C@H](C)NC(=O)C2CCN(C(=O)[C@@H](N)Cc3ccccc3)CC2)cc1	-8	-9	-3	-12	-2	.	.
COCCCNC(=S)N1CCC(NC(=O)Nc2ccc(C)cc2)CC1	21*	1	-11	-6	-19	0	1
CCOC(=O)c1c(NC(=O)CN2C(=O)NC(C)(c3ccc(OC(F)F)cc3)C2=O)sc(C)c1C (stereo unspecified)	71*	-11	-20	18	-6	68*	86*
COc1cc(/C=C2\SC(c3ccc(C)cc3)=NC2=O)cc(OC)c1O	-1	11	-10	-5	26	.	.
O=C1Nc2ccccc2C12NCCc1c2[nH]c2ccccc12 (stereo unspecified)	0	-7	-5	-3	-23	.	.
CC1c2[nH]c3ccccc3c2CCN1S(C)(=O)=O (stereo unspecified)	26*	-18	2	-3	-21	4	6
FC(F)Sc1ccc(NC(=S)NC2CCCC2)cc1	-8	-9	-6	-3	-7	.	.
Cc1oc(-c2ccc(Cl)cc2)nc1CN1CCC(C(=O)NCCCN2CCCC(C)C2)CC1 (stereo unspecified)	12	6	28	-26	0	.	.
CCOc1ccc(Oc2cc(N)cc([N+](=O)[O-])c2)cc1	-5	-3	11	-6	7	.	.
O=[N+]([O-])c1ccc(NC(=S)NCCc2ccccc2)cc1	47*	0	13	-9	-26	61*	59*
CCOc1ccc(Br)cc1CC(=O)O	18	6	0	-3	4	.	.
O=C(c1ccc(COc2ccccc2Br)cc1)N1CCCCC1	25*	1	-40	4	10	36*	44*
CNc1ccccc1C(C)(C)c1cc(C)[nH]n1	-10	13	-13	0	-7	.	.
Cc1cccc(N2CCN(CC(=O)Nc3ccc(S(=O)(=O)N4CCOCC4)cc3)CC2)c1C	33*	-13	-8	-23	0	3	35*
O=C(CC1SC(N2CCCC2)=NC1=O)Nc1ccc(C(=O)N2CCN(c3cccc(Cl)c3)CC2)cc1 (stereo unspecified)	.	-5	.	.	8	.	.
COCCNC(=S)Nc1cc2oc3ccccc3c2cc1OC	-4	.	-13	-12	.	.	.
CC1(c2ccc(OC(F)F)cc2)NC(=O)N(CC(=O)Nc2ccc(OC(F)F)cc2)C1=O (stereo unspecified)	86*	14	-2	-25	5	88*	86*
O=C(NC(=O)c1c(Cl)cccc1Cl)Nc1ccc(Oc2cccnc2)nc1	-10	-6	-25	1	5	.	.
CC1Cc2ccccc2N1C(=O)CNCCCN(C)C (stereo unspecified)	-4	8	9	6	-14	.	.
SMILES	GPR7 antagonist	EBNA-1 inh	FID counter	HCV NS3 hel inh	ZTA counter	GPR7 antag conf	MCHR1 antag
CCN1C(=O)C(NC(C)=O)c2cc(Br)ccc21 (stereo unspecified)	27	-24	-20	4	-3	.	.
CCCN(CC(=O)Nc1ccccc1C)C(=O)c1cccc(S(=O)(=O)N2CCN(c3ccccc3)CC2)c1	.	-1	.	.	-4	.	.
COc1ccc(CCNC(=O)COc2cc(C)cc3oc(=O)cc(C)c23)cc1	26*	-4	-25	6	-10	5	19
CCOc1ccc(C(=O)C(CN2CCOCC2)c2ccccc2)cc1 (stereo unspecified)	13	-2	-5	-7	-5	.	.
CC(NS(=O)(=O)c1ccc(F)cc1)C(=O)Nc1ccc2c(c1)OCCO2 (stereo unspecified)	2	-3	-6	4	-6	.	.
CCCCNCC(O)(c1ccc(Cl)cc1)c1ccc(Cl)cc1	27*	-16	13	-6	0	55*	64*
O=C(OCC(=O)N1CCN(S(=O)(=O)c2ccccc2)CC1)c1ccc([N+](=O)[O-])o1	29*	-3	2	12	-4	-5	-1
O=C(NCC(O)CO)c1ccc2[nH]c3ccccc3c2c1 (stereo unspecified)	26*	7	5	-1	11	0	15
C#CCOCCOCCOCCNc1nc(N2CCN(C(=O)C([C@@H](C)CC)n3cc(C(N)CC(C)C)nn3)CC2)nc(N2CCN(C(=O)[C@H](CCC(=O)O)n3cc(C(N)Cc4ccc(O)cc4)nn3)CC2)n1 (stereo partly specified)	-23	5	16	-45	-5	.	.
COC(=O)c1ccc(NC(=O)c2nc(S(=O)(=O)Cc3cccc(C)c3)ncc2Cl)cc1	32*	-14	-16	-13	6	72*	86*
CCOc1ccc([N+](=O)[O-])cc1CNC1CCCCCCC1	54*	-7	21	-2	-7	38*	21
c1ccc2c(c1)Cc1ccccc1O2	.	-2	.	.	3	.	.
Nc1cc(=O)[nH]c(SCC(=O)c2ccc(O)cc2O)n1	-4	7	-2	-11	-10	.	.
COc1cc(CNCc2ccccn2)ccc1OCc1ccc(Cl)c(Cl)c1	24*	6	30	-35	-14	23	68*
COc1ccc(-c2cc(C(=O)NCc3ccc(Cl)cc3)no2)cc1OC	-6	-3	-3	7	13	.	.
COC(=O)CSc1nc(N)c(C#N)c(CC(C)C)c1C#N	26*	-5	-6	-15	-3	9	13
Cc1n[nH]c(=O)c2c(NC(=O)CSc3nn(-c4ccccc4)c(=S)s3)oc(C)c12	.	0	.	.	1	.	.
CC1CCN(S(=O)(=O)c2ccc(NC(=O)c3ccncc3)cc2)CC1	4	-10	-26	1	1	.	.
COc1ccc(OCC(O)Cn2c(=N)n(CCN3CCOCC3)c3ccccc32)cc1 (stereo unspecified)	-9	3	11	-6	-11	.	.
O=C(Nc1ccc(C(=O)O)cc1)Nc1ccc([N+](=O)[O-])cc1	-13	8	1	0	12	.	.
COc1ccc(N(C)S(=O)(=O)c2ccc(Cl)c(C(=O)NCCc3ccc(Cl)cc3)c2)cc1	45*	-9	-25	-4	-6	48*	50*

Compound activity (PubChem)
